Results gathered from unrelated publications.
Target: Glycogen synthase kinase-3 alpha (GSK3A, Homo sapiens, UniProt P49840)

| Structure (SMILES) | assay | test system | conditions | endpoint | result |
| --- | --- | --- | --- | --- | --- |
| COc1cc(Cl)c(C(=O)N[C@@H](CN[C@H]2CC[C@@H](N)CC2)Cc2ccc(C#N)cc2)cc1-c1ccc(CN[C@H](C)c2ccc(C)cc2)o1 | enzyme activity, inhibitor |  | 1 µM | remaining activity | 106% |
| O=C(N1CCS(=O)(=O)CC1)N1C[C@H](c2ccc(OC(F)(F)F)cc2)C[C@H](c2nc(C3CC3)no2)C1 | cell-free assay, competition with immobilised ligand |  | 1 µM | remaining binding | 100% |
| CCN(CC)CCNC(=O)c1c(C)[nH]c(/C=C2\C(=O)Nc3ccc(F)cc32)c1C | enzyme activity, inhibitor |  | 0.3 µM | inhibition | 2% |
| CCN(CC)c1ccc(C2=NNC(=O)CC2C)cc1[N+](=O)[O-] (stereo not shown) | enzyme activity, inhibitor |  | 10 µM | remaining activity | 89% |
| CC(C)(C)c1nc(-c2cccc(NS(=O)(=O)c3c(F)cccc3F)c2F)c(-c2ccnc(N)n2)s1 | enzyme activity, inhibitor, radiometric |  | 1 µM | remaining activity | 97% |
| CCCOc1ccc(OC)c(F)c1C(=O)c1ccc(C(=O)N[C@@H]2CNC[C@H]2NC(=O)c2ccc3[nH]ncc3c2)cc1 | enzyme activity, inhibitor |  | 10 µM | remaining activity | 89% |
| Cn1cnc(Br)c1C1=CN(c2ncnc3[nH]cnc23)CCS1 | enzyme activity, inhibitor, radiometric |  | 2 µM | inhibition | 84.1% |
| O=C(NCc1ncc(C(F)(F)F)cc1Cl)c1ccc2c(c1)C1(CCS(=O)(=O)CC1)[C@@H](C1CC1)N2S(=O)(=O)c1ccc(F)cc1 | cell-free assay, competition with immobilised ligand |  | 1 µM | remaining binding | 100% |
| COc1cc2ncnc(Nc3ccc(Oc4ccccc4)c(C)c3C)c2cc1OC | enzyme activity, inhibitor |  | 1 µM | inhibition | 2% |
| Cc1nc(Cc2cccc(C(F)(F)F)c2)sc1-c1ccc(C(N)=O)nc1 | cell-free assay, competition with immobilised ligand |  | 1 µM | remaining binding | 82% |
| N#CCCc1ccc2c(c1)-c1[nH]c3ccc([N+](=O)[O-])cc3c1CC(=O)N2 | cell-free assay |  | 0.5 µM | remaining signal | 0.804% |
| Cc1ccc(NC(=O)c2ccc(C)c(C(F)(F)F)c2)cc1C#Cc1nn(C2CCC(O)CC2)c2ncnc(N)c12 (stereo not shown) | cell-free assay, inhibitor |  | 10 µM | remaining signal | 79% |
| Cc1c[nH]c2nccc(Oc3c(F)cc(Nc4cc(Cl)nc(N)n4)cc3F)c12 | cell-free assay, competition with immobilised ligand |  | 0.1 µM | remaining binding | 95% |
| O=C1Cc2c([nH]c3ccc([N+](=O)[O-])cc23)-c2ccccc2N1 | cell-free assay |  | 0.5 µM | remaining signal | 0.971% |
| Cc1c(NC(=O)c2cc(C(N)=O)nc3cc(F)ccc23)c(C(F)(F)F)nn1Cc1ccc(C(C)(C)C)cc1 | cell-free assay, competition with immobilised ligand |  | 1 µM | remaining binding | 98% |
| O=C(Nc1cnn(-c2csc(C(=O)NC3COC3)c2)c1)Nc1ccccc1Cl | enzyme activity, inhibitor |  | 5 µM | remaining activity | 97.4% |
| CNc1cc(Oc2cc(C(=O)Nc3cc(N4CCN(C)CC4)cc(C(F)(F)F)c3)ccc2C)ncn1 | target engagement in cells, inhibitor, chemoproteomics | Huh-7 | 1 µM | inhibition | -23.9% |
| O=C1Nc2ccc(Cl)cc2C1=Cc1cc(Cl)c(O)c(Cl)c1 | cell-free assay |  | 0.5 µM | remaining signal | 76.1% |
| Nc1nc(Nc2ccc(S(N)(=O)=O)cc2)sc1C(=O)c1ccccc1[N+](=O)[O-] | enzyme activity, inhibitor |  | 0.1 µM | inhibition | 73 to 75% |
| CCCCNc1ncc2c(-c3ccc(F)cc3)nn(C[C@H]3CC[C@H](N)CC3)c2n1 | target engagement in cells, inhibitor, chemoproteomics |  | 20 mM | inhibition | 6% |
| O=C(Nc1cnc(Oc2ccc(F)cc2)nc1)N1CCc2ncccc2[C@@H]1c1ccc(F)cc1 | cell-free assay, competition with immobilised ligand |  | 1 µM | remaining binding | 93% |
| c1ccc(CNc2nc(N3CCOc4ccccc43)nc3c2CCCC3)cc1 | target engagement in cells, inhibitor, chemoproteomics |  | 20 mM | inhibition | 0% |
| CS(=O)(=O)N1CCCC(NC(=O)[C@H](CCC2CCCCC2)NC(=O)c2ccc(CNC(=O)c3cnc4ccccn34)cc2)C1 (stereo partly shown) | cell-free assay, competition with immobilised ligand |  | 0.1 µM | remaining binding | 100% |
| Cc1sc(C(=O)NC2COC2)cc1-n1cc(NC(=O)Nc2c(F)cccc2Cl)cn1 | enzyme activity, inhibitor |  | 10 µM | remaining activity | 128% |
| O=C(O)[C@@H]1[C@@H](Cn2nnc3ccccc3c2=O)CC[C@H]1C(=O)c1ccc(OCCC2CCOCC2)cc1 | cell-free assay, competition with immobilised ligand |  | 1 µM | remaining binding | 93% |
| CCCS(=O)(=O)Nc1ccc(F)c(C(=O)c2c[nH]c3ncc(-c4ccc(Cl)cc4)cc23)c1F | enzyme activity, inhibitor |  | 1 µM | inhibition | < 10% |
| Cc1ccc(Nc2nccc(N(C)c3ccc4c(C)n(C)nc4c3)n2)cc1S(N)(=O)=O | enzyme activity, inhibitor |  | 10 µM | inhibition | 48% |
| CC/C(=N\NC(=O)NCc1cccc(O)c1)c1ccc(O)c(C)c1O | enzyme activity, inhibitor |  | 0.1 µM | inhibition | 2.8% |
